Calls of active or inactive are those of the source. The rule behind the calls is not given here.
Assays:
Cytochrome P450 3A4 = Cytochrome P450 3A4 (Homo sapiens, UniProt P08684); experiment: Inhibition of human CYP3A4 expressed in supersomes assessed as testosterone 6beta-hydroxylation after 15 mins by HPLC analysis; assay type: ADME
Rattus norvegicus [1] = experiment: Antidepressant activity in Sprague-Dawley rat assessed as increase in climbing time at 0.3 mg/kg, ip adminstered 60 mins prior to testing measured for 5 mins by forced swimming test; assay type: functional, organism-based
In short: (§1)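 Modified forced swim test in rats with i.p. dosing. Immobility time and climbing time were scored. Data are mean ± SEM, n = 7–8 animals per group, compared against the vehicle-treated group.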

[2] = molecular target: 5-hydroxytryptamine receptor 2A (Homo sapiens, UniProt P28223); experiment: Displacement of [3H]-Ketanserin from human 5-HT2A receptor expressed in HEK293 cells by microbeta liquid scintillation counting; assay type: cell-based
5-hydroxytryptamine receptor 2A, sequence (P28223 whole entry): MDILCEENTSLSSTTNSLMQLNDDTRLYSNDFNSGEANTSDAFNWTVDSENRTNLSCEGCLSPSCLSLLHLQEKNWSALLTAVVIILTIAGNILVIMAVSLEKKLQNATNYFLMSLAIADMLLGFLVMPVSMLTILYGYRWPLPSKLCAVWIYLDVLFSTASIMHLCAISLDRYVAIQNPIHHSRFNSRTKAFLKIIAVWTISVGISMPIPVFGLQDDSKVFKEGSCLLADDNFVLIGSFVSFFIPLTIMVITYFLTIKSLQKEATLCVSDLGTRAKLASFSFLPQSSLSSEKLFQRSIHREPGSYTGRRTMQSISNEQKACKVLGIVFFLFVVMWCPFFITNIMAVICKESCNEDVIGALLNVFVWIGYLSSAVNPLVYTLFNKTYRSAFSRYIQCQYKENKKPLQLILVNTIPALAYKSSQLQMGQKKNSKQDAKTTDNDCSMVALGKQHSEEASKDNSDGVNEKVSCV
In short: (§2)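 Ki values reported as the mean of two independent radioligand binding experiments.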

Rattus norvegicus [3] = experiment: Antidepressant activity in Sprague-Dawley rat assessed as reduction in immobility time at 0.3 mg/kg, ip adminstered 60 mins prior to testing measured for 5 mins by forced swimming test; assay type: functional, organism-based; in short: as §1
[4] = molecular target: Histamine H1 receptor (Homo sapiens) (UniProt P35367); experiment: Displacement of [3H]pyrilamine from human recombinant histamine H1 receptor expressed in HEK293 cells after 60 mins by scintillation counting.; assay type: cell-based
[5] = Ratio of drug level in Wistar rat brain to plasma at 3 mg/kg, ip after 15 to 90 mins by LC-MS/MS analysis; assay type: ADME, organism-based; details: read-out: BPR
In short: (§3)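 Male Wistar rats received a single 3 mg/kg i.p. dose. Brain and plasma drug levels were measured at 15, 30 and 90 min after dosing. Brain level is expressed as ng/g tissue, alongside the brain-to-plasma concentration ratio.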

[6] = molecular target: T1, 5-hydroxytryptamine receptor 1A (Homo sapiens, UniProt P08908); experiment: Displacement of [3H]-8-OH-DPAT from human 5-HT1A receptor expressed in HEK293 cells by microbeta liquid scintillation counting; assay type: cell-based; in short: as §2
T1 sequence (P08908 whole entry): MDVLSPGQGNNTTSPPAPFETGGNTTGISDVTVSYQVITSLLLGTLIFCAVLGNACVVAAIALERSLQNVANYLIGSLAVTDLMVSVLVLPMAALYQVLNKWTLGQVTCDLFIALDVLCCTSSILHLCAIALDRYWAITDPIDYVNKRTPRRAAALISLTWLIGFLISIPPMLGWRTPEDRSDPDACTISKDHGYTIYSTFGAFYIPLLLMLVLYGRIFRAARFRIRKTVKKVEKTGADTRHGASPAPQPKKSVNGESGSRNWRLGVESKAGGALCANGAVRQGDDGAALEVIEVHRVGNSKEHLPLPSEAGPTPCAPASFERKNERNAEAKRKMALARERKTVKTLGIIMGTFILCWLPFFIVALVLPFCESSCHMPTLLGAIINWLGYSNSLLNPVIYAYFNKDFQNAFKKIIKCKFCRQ

[7] = molecular target: 5-hydroxytryptamine receptor 2C (Homo sapiens) (UniProt P28335); experiment: Displacement of [3H]mesulergine from human recombinant 5-HT2C receptor expressed in HEK293 cells after 120 mins by scintillation counting; assay type: cell-based
Cytochrome P450 2D6 = Cytochrome P450 2D6 (Homo sapiens, UniProt P10635); experiment: Inhibition of human CYP2D6 expressed in supersomes assessed as bufuralol 1'-hydroxylation after 15 mins by HPLC analysis; assay type: ADME
[8] = molecular target: Sodium-dependent serotonin transporter (Homo sapiens) (UniProt P31645); experiment: Displacement of [3H]imipramine from human recombinant SERT expressed in CHO cells after 60 mins by scintillation counting; assay type: cell-based
Sodium-dependent serotonin transporter (Homo sapiens), sequence (P31645 whole entry, looked up): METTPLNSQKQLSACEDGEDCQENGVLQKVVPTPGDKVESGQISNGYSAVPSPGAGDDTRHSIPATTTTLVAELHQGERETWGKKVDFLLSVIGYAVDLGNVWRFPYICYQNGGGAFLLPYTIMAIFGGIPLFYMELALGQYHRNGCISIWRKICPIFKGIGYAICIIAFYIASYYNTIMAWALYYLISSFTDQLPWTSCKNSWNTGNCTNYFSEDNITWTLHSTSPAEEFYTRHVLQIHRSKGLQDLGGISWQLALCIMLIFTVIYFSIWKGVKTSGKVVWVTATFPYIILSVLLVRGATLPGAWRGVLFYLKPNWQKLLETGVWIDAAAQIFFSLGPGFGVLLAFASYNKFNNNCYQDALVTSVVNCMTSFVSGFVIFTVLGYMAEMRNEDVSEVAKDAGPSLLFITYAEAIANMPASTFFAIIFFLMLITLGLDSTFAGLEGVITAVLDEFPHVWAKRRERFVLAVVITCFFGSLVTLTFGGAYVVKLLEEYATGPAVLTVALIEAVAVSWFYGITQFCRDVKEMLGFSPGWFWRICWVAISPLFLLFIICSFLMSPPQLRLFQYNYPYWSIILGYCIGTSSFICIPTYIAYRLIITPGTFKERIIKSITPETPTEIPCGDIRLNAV

[9] = molecular target: 5-hydroxytryptamine receptor 7 (Homo sapiens, UniProt P34969); experiment: Displacement of [3H]-5-CT from human 5-HT7B receptor expressed in HEK293 cells by microbeta liquid scintillation counting; assay type: cell-based; in short: as §2
5-hydroxytryptamine receptor 7, sequence (P34969 whole entry): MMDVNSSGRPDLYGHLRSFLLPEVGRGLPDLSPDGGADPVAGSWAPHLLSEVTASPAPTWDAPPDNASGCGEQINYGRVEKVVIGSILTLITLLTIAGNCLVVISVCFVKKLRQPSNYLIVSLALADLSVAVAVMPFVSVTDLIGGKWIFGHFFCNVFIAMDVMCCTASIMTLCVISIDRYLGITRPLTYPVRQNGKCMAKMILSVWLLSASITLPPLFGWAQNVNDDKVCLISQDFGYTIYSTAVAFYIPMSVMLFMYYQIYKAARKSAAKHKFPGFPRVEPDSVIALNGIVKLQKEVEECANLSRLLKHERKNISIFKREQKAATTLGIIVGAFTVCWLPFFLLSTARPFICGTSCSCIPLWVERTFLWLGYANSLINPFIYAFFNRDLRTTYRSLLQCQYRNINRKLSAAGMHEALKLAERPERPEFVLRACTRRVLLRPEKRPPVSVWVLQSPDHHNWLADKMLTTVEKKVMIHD

[10] = Drug uptake in Wistar rat brain at 3 mg/kg, ip after 30 mins by LC-MS/MS analysis; assay type: ADME, organism-based; details: read-out: Drug uptake; in short: as §3
[11] = Solubility of the compound at pH 2; assay type: physicochemical; details: buffer
Cytochrome P450 2C9 = Cytochrome P450 2C9 (Homo sapiens, UniProt P11712); experiment: Inhibition of human CYP2C9 expressed in supersomes assessed as diclofenac 4'-hydroxylation after 15 mins by HPLC analysis; assay type: ADME
[12] = Mutagenicity in Salmonella typhimurium TA100 at 0.2 to 16 ug/ml after 48 hrs by Ames test; assay type: toxicity; details: salmonella enterica subsp. enterica serovar typhimurium
[13] = molecular target: Alpha-2C adrenergic receptor (Homo sapiens) (UniProt P18825); experiment: Displacement of [3H]RX 821002 from human recombinant adrenergic alpha 2C receptor expressed in CHO cells after 60 mins by scintillation counting; assay type: cell-based
Alpha-2C adrenergic receptor (Homo sapiens), sequence (P18825 whole entry): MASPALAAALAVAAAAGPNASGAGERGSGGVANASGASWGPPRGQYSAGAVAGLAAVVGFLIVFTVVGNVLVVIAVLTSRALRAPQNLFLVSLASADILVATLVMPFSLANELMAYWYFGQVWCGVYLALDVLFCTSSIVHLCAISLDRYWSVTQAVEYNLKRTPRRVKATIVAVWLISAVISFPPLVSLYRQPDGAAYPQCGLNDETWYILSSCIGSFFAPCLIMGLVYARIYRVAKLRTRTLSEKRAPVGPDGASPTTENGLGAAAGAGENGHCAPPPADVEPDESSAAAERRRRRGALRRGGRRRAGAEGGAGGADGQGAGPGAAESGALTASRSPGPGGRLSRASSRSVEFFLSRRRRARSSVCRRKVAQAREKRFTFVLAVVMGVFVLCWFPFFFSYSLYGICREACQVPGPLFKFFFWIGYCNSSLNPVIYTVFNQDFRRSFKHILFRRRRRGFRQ

[14] = Solubility of the compound at pH 7.4; assay type: physicochemical; details: buffer
D(3) dopamine receptor [15] = molecular target: T2, D(3) dopamine receptor (Homo sapiens, UniProt P35462); experiment: Displacement of [3H]-methyl-spiperone from human recombinant dopamine D3 receptor expressed in CHO cells after 60 mins by scintillation counting; assay type: cell-based
T2 sequence (P35462 whole entry): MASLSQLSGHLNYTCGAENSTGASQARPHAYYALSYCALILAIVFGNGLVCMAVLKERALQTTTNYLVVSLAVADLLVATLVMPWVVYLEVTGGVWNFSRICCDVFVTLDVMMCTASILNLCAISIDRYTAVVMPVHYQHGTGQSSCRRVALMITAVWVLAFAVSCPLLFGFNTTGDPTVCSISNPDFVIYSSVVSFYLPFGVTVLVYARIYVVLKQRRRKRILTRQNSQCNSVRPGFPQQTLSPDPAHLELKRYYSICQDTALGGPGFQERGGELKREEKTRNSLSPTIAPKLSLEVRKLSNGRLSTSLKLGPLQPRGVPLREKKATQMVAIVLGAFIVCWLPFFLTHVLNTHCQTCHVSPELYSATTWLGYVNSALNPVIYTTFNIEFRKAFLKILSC

[16] = molecular target: 5-hydroxytryptamine receptor 2B (Homo sapiens) (UniProt P41595); experiment: Agonist activity at human recombinant 5-HT2B receptor expressed in HEK-293 cells assessed as IP1 accumulation at 1 uM after 30 mins by HTRF assay; assay type: functional, cell-based
D(2) dopamine receptor = D(2) dopamine receptor (Homo sapiens, UniProt P14416); experiment: Displacement of [3H]-Raclopride from human D2L receptor expressed in HEK293 cells by microbeta liquid scintillation counting; assay type: cell-based; in short: as §2
D(2) dopamine receptor, sequence (P14416 whole entry): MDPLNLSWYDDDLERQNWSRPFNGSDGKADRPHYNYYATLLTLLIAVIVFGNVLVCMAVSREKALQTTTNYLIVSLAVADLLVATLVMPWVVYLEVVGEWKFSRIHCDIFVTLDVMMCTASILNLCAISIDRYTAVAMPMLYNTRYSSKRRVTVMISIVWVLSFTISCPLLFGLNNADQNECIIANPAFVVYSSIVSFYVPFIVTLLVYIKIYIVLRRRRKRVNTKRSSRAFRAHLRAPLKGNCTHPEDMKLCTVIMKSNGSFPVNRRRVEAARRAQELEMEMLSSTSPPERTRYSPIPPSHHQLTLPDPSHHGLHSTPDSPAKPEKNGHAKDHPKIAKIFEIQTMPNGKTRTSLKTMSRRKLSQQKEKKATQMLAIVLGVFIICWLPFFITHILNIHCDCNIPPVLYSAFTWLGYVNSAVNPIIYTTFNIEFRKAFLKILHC

Cytochrome P450 2C19 = Cytochrome P450 2C19 (Homo sapiens, UniProt P33261); experiment: Inhibition of human CYP2C19 expressed in supersomes assessed as perazine N-demethylation after 15 mins by HPLC analysis; assay type: ADME
Cytochrome P450 2C19, sequence (P33261 whole entry): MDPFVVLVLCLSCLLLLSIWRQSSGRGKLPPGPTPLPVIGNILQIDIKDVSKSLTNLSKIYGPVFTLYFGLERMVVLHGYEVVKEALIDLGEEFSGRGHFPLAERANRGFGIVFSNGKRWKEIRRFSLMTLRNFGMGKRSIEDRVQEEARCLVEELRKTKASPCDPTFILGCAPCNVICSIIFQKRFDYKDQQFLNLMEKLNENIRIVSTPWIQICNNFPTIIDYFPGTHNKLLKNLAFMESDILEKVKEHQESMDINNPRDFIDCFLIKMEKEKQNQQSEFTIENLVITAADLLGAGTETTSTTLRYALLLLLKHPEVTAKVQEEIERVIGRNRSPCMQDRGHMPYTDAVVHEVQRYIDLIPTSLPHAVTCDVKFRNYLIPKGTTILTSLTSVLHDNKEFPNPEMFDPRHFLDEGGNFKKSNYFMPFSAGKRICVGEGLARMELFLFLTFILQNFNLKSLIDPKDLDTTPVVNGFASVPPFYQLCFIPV

Cytochrome P450 1A2 = Cytochrome P450 1A2 (Homo sapiens, UniProt P05177); experiment: Inhibition of human CYP1A2 expressed in supersomes assessed as caffeine 3-N-demethylation after 15 mins by HPLC analysis; assay type: ADME
Cytochrome P450 1A2, sequence (P05177 whole entry): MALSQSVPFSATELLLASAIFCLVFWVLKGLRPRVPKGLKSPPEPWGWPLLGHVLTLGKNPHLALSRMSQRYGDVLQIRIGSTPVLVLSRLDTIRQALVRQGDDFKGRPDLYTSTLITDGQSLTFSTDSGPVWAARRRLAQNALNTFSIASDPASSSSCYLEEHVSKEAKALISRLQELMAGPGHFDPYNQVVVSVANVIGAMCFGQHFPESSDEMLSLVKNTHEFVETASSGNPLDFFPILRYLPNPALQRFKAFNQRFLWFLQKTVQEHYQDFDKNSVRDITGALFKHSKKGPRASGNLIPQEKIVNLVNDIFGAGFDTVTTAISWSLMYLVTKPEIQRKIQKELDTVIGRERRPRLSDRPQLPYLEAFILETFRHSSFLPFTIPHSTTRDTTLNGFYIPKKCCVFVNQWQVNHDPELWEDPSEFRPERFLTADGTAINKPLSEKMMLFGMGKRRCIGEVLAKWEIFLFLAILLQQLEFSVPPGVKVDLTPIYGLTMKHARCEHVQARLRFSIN

[17] = molecular target: Muscarinic acetylcholine receptor M1 (Homo sapiens) (UniProt P11229); experiment: Displacement of [3H]pirenzepine from human recombinant muscarinic M1 receptor expressed in CHO cells after 60 mins by scintillation counting; assay type: cell-based
Muscarinic acetylcholine receptor M1 (Homo sapiens), sequence (P11229 whole entry): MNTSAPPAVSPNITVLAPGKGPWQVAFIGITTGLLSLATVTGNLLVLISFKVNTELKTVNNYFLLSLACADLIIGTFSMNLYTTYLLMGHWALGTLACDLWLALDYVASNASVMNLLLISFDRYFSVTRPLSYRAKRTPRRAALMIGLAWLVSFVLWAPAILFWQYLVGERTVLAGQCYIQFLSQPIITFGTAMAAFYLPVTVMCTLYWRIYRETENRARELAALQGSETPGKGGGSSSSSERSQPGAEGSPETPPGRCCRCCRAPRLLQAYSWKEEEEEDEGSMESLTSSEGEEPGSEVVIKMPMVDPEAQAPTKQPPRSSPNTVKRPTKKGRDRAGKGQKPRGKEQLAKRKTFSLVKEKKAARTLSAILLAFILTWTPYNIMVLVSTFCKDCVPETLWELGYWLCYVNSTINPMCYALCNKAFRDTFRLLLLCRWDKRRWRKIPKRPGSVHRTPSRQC

[18] = molecular target: Voltage-gated inwardly rectifying potassium channel KCNH2 (Homo sapiens, UniProt Q12809); experiment: Displacement of [3H]Dofetilide from human recombinant ERG expressed in HEK293 cells at 10 to 50 uM after 60 mins by scintillation counting; assay type: cell-based; details: hek293, 1 h
Rattus norvegicus [19] = experiment: Cognitive enhancing effect in ip dosed Sprague-Dawley rat assessed as reversal of PCP induced memory deficit administered 1 hour and 15 mins before familiarization phase by novel object recognition test; assay type: functional; details: for minimal effective dose: read-out: MED
In short: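 Memory deficit induced with PCP in rats. Test and reference agents were given i.p., and the reversal of the deficit in novel-object recognition was scored. Data are mean ± SEM, n = 7–12 animals per group, compared against the vehicle and PCP groups.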

D(3) dopamine receptor [20] = molecular target: T2, D(3) dopamine receptor; experiment: Antagonist activity at human recombinant dopamine D3 receptor expressed in CHO cells assessed as inhibition of dopamine-induced cAMP accumulation after 30 mins by HTRF assay; assay type: functional, cell-based
Homo sapiens = species on record: Homo sapiens; experiment: Selectivity ratio of Ki for human D2L receptor expressed in HEK293 cells to Ki for human 5-HT6 receptor expressed in HEK293 cells; assay type: cell-based
[21] = molecular target: Adrenergic receptor alpha-1 (Rattus norvegicus) (UniProt P15823+P23944+P43140); experiment: Displacement of [3H]prazosin from rat cerebral cortex adrenergic alpha 1 receptor after 60 mins by scintillation counting

Cytochrome P450 3A4, sequence (P08684 whole entry): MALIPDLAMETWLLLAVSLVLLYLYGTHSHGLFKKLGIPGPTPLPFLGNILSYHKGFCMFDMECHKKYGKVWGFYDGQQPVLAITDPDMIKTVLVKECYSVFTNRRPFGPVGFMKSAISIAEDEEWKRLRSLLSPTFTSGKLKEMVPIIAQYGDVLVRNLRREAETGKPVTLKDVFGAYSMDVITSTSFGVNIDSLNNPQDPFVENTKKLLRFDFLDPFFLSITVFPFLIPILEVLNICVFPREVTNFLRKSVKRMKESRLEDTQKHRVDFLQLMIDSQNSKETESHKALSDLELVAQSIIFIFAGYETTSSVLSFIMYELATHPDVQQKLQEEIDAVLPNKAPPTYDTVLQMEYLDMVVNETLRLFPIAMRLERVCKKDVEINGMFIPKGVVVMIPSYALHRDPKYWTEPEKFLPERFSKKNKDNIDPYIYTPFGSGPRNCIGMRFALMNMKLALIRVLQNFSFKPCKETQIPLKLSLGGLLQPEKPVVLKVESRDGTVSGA

Structure (SMILES) | IC50 (Cytochrome P450 3A4) | Activity (Rattus norvegicus [1]) | Ki [2] | Activity (Rattus norvegicus [3]) | inhibition [4] | Kp [5] | Ki [6] | inhibition [7] | IC50 (Cytochrome P450 2D6) | inhibition [8] | Ki [9] | concentration at 0.5 h [10] | solubility [11] | IC50 (Cytochrome P450 2C9) | Activity [12] | inhibition [13] | solubility [14] | Ki (D(3) dopamine receptor [15]) | Activity [16] | Ki (D(2) dopamine receptor) | other results
COc1ccc2c(c1)c(C1=CCNCC1)cn2S(=O)(=O)c1ccc2cccnc2c1 | 20 µM | Active | 1 µM | Active | 9% | 0.1 to 0.6 | 5.04 µM | 18% | > 100 µM | 4% | 6.25 µM | 21.9 ng/g | > 5000 µg/mL | > 100 µM | Non-Toxic | 18% | > 5000 µg/mL | 0.032 µM | < 13% | 0.24 µM | IC50 (Cytochrome P450 2C19): > 100 µM; IC50 (Cytochrome P450 1A2): 100 µM; inhibition [17]: 11%; inhibition (INH) [18]: Not Active; Activity (Rattus norvegicus [19]): Dose-dependent effect; minimal effective dose (Rattus norvegicus [19]): 1 mg/kg; inhibition (D(3) dopamine receptor [20]): inactive; Ratio Ki (Homo sapiens): 70; inhibition [21]: 41%
COc1ccc2c(c1)c(C1=CCNCC1)cn2S(=O)(=O)c1cncc2ccccc12 | 26 µM | Active | 3.35 µM | Active | 15% | 0.1 to 0.6 | 5.01 µM | 15% | > 100 µM | 6% | 7.83 µM | 18.6 ng/g | > 5000 µg/mL | > 100 µM | Non-Toxic | 21% | > 5000 µg/mL | 0.15 µM | < 13% | 3.32 µM | IC50 (Cytochrome P450 2C19): > 100 µM; IC50 (Cytochrome P450 1A2): 100 µM; inhibition [17]: 0%; inhibition (INH) [18]: Not Active; Activity (Rattus norvegicus [19]): Dose-dependent effect; minimal effective dose (Rattus norvegicus [19]): 1 mg/kg; inhibition (D(3) dopamine receptor [20]): inactive; Ratio Ki (Homo sapiens): 70; inhibition [21]: 40%
